Results from ChEMBL document CHEMBL2406985, “Evaluation of (4-aminobutyloxy)quinolines as a novel class of antifungal agents” (2013).
Converted amounts (≈) assume the structure as drawn.

What was measured:
Assay type in all cases: functional
Aspergillus flavus [1] = assay: Antifungal activity against Aspergillus flavus ATCC 44310 at 0.1 mg/uL per disc after 48 hrs by disc diffusion test
[2] = Antifungal activity against Rhodotorula bogoriensis MUCL 11796 at 0.1 mg/uL per disc after 24 hrs by disc diffusion test
Candida albicans [3] = assay: Antifungal activity against Candida albicans IHEM 374 at 0.1 mg/uL per disc after 24 hrs by disc diffusion test
Fusarium solani [4] = assay: Antifungal activity against Fusarium solani CBS 230.34 at 0.1 mg/uL per disc after 48 hrs by disc diffusion test
Aspergillus flavus [5] = assay: Antifungal activity against Aspergillus flavus ATCC 44310 after 48 to 72 hrs by microdilution method
In short: (§1)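 Broth microdilution used stock inocula in saline at 0.5 McFarland. A log2 dilution series (0–500 mg/L) was made in double-concentration RPMI-1640 with glutamine and a pH indicator, without bicarbonate. Plates were incubated at 37 °C without agitation: C. albicans and R. bogoriensis 24 h, A. flavus 48 h, F. solani 72 h. Absorbance was read at 530 nm to give the MIC.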

[6] = Antifungal activity against Rhodotorula bogoriensis MUCL 11796 after 24 hrs by microdilution method; in short: as §1
Candida albicans [7] = assay: Antifungal activity against Candida albicans IHEM 374 after 24 hrs by microdilution method; details: IHEM 374, 24 h; in short: as §1
Fusarium solani [8] = assay: Antifungal activity against Fusarium solani CBS 230.34 after 48 to 72 hrs by microdilution method; in short: as §1

Clc1ccc(CNCCCCOc2ccc3ncccc3c2)cc1
diameter of the inhibition zone (DIZ) (Aspergillus flavus [1]): 0 mm | inhibition zone (IZ) [2]: 0 mm | diameter of the inhibition zone (DIZ) (Candida albicans [3]): 0 mm | diameter of the inhibition zone (DIZ) (Fusarium solani [4]): 0 mm

Clc1ccc(CNCCCCOc2ccc(Cl)c3cccnc23)cc1
diameter of the inhibition zone (DIZ) (Aspergillus flavus [1]): 0 mm | inhibition zone (IZ) [2]: 30 mm | diameter of the inhibition zone (DIZ) (Candida albicans [3]): 8 mm | diameter of the inhibition zone (DIZ) (Fusarium solani [4]): 0 mm

CCN(CC)CCC(C)COc1cccc2cccnc12 (centres undefined)
diameter of the inhibition zone (DIZ) (Aspergillus flavus [1]): 0 mm | inhibition zone (IZ) [2]: 0 mm | diameter of the inhibition zone (DIZ) (Candida albicans [3]): 0 mm | diameter of the inhibition zone (DIZ) (Fusarium solani [4]): 0 mm

CCN(CC)CCC(C)COc1c(Br)cc(Br)c2cccnc12 (centres undefined)
diameter of the inhibition zone (DIZ) (Aspergillus flavus [1]): 7 mm | inhibition zone (IZ) [2]: 28 mm | MIC (Aspergillus flavus [5]): 2 µg/mL (≈ 4.5 µM) | MIC [6]: 0.5 µg/mL (≈ 1.13 µM) | diameter of the inhibition zone (DIZ) (Candida albicans [3]): 20 mm | MIC (Candida albicans [7]): 0.25 µg/mL (≈ 0.563 µM) | diameter of the inhibition zone (DIZ) (Fusarium solani [4]): 0 mm

CCN(CC)CCCCOc1ccc(Cl)c2cccnc12
diameter of the inhibition zone (DIZ) (Aspergillus flavus [1]): 0 mm | inhibition zone (IZ) [2]: 0 mm | diameter of the inhibition zone (DIZ) (Candida albicans [3]): 12 mm | diameter of the inhibition zone (DIZ) (Fusarium solani [4]): 0 mm

CCN(CC)CCC(C)COc1c(Cl)cc(Cl)c2ccc(C)nc12 (centres undefined)
MIC (Fusarium solani [8]): 0.5 µg/mL (≈ 1.35 µM) | diameter of the inhibition zone (DIZ) (Aspergillus flavus [1]): 10 mm | inhibition zone (IZ) [2]: 30 mm | MIC (Aspergillus flavus [5]): 0.5 µg/mL (≈ 1.35 µM) | MIC [6]: 0.12 µg/mL (≈ 0.325 µM) | diameter of the inhibition zone (DIZ) (Candida albicans [3]): 20 mm | MIC (Candida albicans [7]): 0.25 µg/mL (≈ 0.677 µM) | diameter of the inhibition zone (DIZ) (Fusarium solani [4]): 20 mm

CCN(CC)CCCCOc1c(I)cc(Cl)c2cccnc12
diameter of the inhibition zone (DIZ) (Aspergillus flavus [1]): 7 mm | inhibition zone (IZ) [2]: 14 mm | diameter of the inhibition zone (DIZ) (Candida albicans [3]): 0 mm | diameter of the inhibition zone (DIZ) (Fusarium solani [4]): 0 mm

CCN(CC)CCC(C)COc1c(I)cc(I)c2cccnc12 (centres undefined)
diameter of the inhibition zone (DIZ) (Aspergillus flavus [1]): 7 mm | inhibition zone (IZ) [2]: 26 mm | MIC (Aspergillus flavus [5]): 4 µg/mL (≈ 7.43 µM) | MIC [6]: 0.5 µg/mL (≈ 0.929 µM) | diameter of the inhibition zone (DIZ) (Candida albicans [3]): 12 mm | MIC (Candida albicans [7]): 0.5 µg/mL (≈ 0.929 µM) | diameter of the inhibition zone (DIZ) (Fusarium solani [4]): 0 mm

CCN(CC)CCC(C)COc1c(I)cc(Cl)c2cccnc12 (centres undefined)
diameter of the inhibition zone (DIZ) (Aspergillus flavus [1]): 10 mm | inhibition zone (IZ) [2]: 30 mm | MIC (Aspergillus flavus [5]): 4 µg/mL (≈ 8.95 µM) | MIC [6]: 0.25 µg/mL (≈ 0.56 µM) | diameter of the inhibition zone (DIZ) (Candida albicans [3]): 7 mm | MIC (Candida albicans [7]): 4 µg/mL (≈ 8.95 µM) | diameter of the inhibition zone (DIZ) (Fusarium solani [4]): 0 mm

CC(CCNCc1ccc(Cl)cc1)COc1cccc2cccnc12 (centres undefined)
diameter of the inhibition zone (DIZ) (Aspergillus flavus [1]): 0 mm | inhibition zone (IZ) [2]: 15 mm | diameter of the inhibition zone (DIZ) (Candida albicans [3]): 0 mm | diameter of the inhibition zone (DIZ) (Fusarium solani [4]): 0 mm

CCN(CC)CCCCOc1ccc2ncccc2c1
diameter of the inhibition zone (DIZ) (Aspergillus flavus [1]): 0 mm | inhibition zone (IZ) [2]: 0 mm | diameter of the inhibition zone (DIZ) (Candida albicans [3]): 0 mm | diameter of the inhibition zone (DIZ) (Fusarium solani [4]): 0 mm

CC(CCNCc1ccc(Cl)cc1)COc1c(I)cc(I)c2cccnc12 (centres undefined)
diameter of the inhibition zone (DIZ) (Aspergillus flavus [1]): 0 mm | inhibition zone (IZ) [2]: 10 mm | diameter of the inhibition zone (DIZ) (Candida albicans [3]): 7 mm | diameter of the inhibition zone (DIZ) (Fusarium solani [4]): 0 mm

CCN(CC)CCCCOc1cccc2ncccc12
diameter of the inhibition zone (DIZ) (Aspergillus flavus [1]): 0 mm | inhibition zone (IZ) [2]: 0 mm | diameter of the inhibition zone (DIZ) (Candida albicans [3]): 0 mm | diameter of the inhibition zone (DIZ) (Fusarium solani [4]): 0 mm

CCN(CC)CCCCOc1cccc2cccnc12
diameter of the inhibition zone (DIZ) (Aspergillus flavus [1]): 0 mm | inhibition zone (IZ) [2]: 0 mm | diameter of the inhibition zone (DIZ) (Candida albicans [3]): 0 mm | diameter of the inhibition zone (DIZ) (Fusarium solani [4]): 0 mm

CC(CCNCc1ccc(Cl)cc1)COc1cccc2ncccc12 (centres undefined)
diameter of the inhibition zone (DIZ) (Aspergillus flavus [1]): 0 mm | inhibition zone (IZ) [2]: 7 mm | diameter of the inhibition zone (DIZ) (Candida albicans [3]): 0 mm | diameter of the inhibition zone (DIZ) (Fusarium solani [4]): 0 mm

CCN(CC)CCC(C)COc1c(Cl)cc(Cl)c2cccnc12 (centres undefined)
diameter of the inhibition zone (DIZ) (Aspergillus flavus [1]): 12 mm | inhibition zone (IZ) [2]: 32 mm | MIC (Aspergillus flavus [5]): 0.5 µg/mL (≈ 1.41 µM) | MIC [6]: 0.25 µg/mL (≈ 0.704 µM) | diameter of the inhibition zone (DIZ) (Candida albicans [3]): 10 mm | MIC (Candida albicans [7]): 0.5 µg/mL (≈ 1.41 µM) | diameter of the inhibition zone (DIZ) (Fusarium solani [4]): 0 mm

Clc1ccc(CNCCCCOc2cccc3ncccc23)cc1
diameter of the inhibition zone (DIZ) (Aspergillus flavus [1]): 0 mm | inhibition zone (IZ) [2]: 0 mm | diameter of the inhibition zone (DIZ) (Candida albicans [3]): 0 mm | diameter of the inhibition zone (DIZ) (Fusarium solani [4]): 0 mm
